34 compounds from ChEMBL document CHEMBL1148732, “New 2-arylpyrazolo[3,4-c]quinoline derivatives as potent and selective human A3 adenosine receptor antagonists. Synthesis, pharmacological evaluation, and ligand-receptor modeling studies” (J Med Chem, 2007) can be followed below.

Assay type in all cases: cell-based
In experiment [1] the target is T1, Adenosine receptor A1 (Homo sapiens) (UniProt P30542).
T1 sequence (whole entry): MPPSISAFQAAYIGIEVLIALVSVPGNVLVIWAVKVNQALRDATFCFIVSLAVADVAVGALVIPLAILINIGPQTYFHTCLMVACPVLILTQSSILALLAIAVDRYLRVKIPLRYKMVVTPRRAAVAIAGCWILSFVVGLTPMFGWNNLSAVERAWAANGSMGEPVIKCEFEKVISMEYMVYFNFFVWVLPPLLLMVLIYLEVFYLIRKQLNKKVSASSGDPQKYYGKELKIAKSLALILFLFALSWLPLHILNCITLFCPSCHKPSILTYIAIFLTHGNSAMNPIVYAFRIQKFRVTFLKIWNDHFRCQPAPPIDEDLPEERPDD
Put plainly: Displacement of [3H]DPCPX from human adenosine A1 receptor expressed in CHO cells at 10 uM.

In experiment [2] the target is T2, Adenosine receptor A2a (Homo sapiens, UniProt P29274). The experiment is described as follows: Displacement of [3H]NECA from human adenosine A2A receptor expressed in CHO cells at 10 uM. On the technique in general: Loss of bound radioactivity is the signal in a displacement assay; it reports binding, not function.
The target of a further experiment is T3, Adenosine receptor A3 (Homo sapiens, UniProt P0DMS8).
T3 sequence (P0DMS8 whole entry): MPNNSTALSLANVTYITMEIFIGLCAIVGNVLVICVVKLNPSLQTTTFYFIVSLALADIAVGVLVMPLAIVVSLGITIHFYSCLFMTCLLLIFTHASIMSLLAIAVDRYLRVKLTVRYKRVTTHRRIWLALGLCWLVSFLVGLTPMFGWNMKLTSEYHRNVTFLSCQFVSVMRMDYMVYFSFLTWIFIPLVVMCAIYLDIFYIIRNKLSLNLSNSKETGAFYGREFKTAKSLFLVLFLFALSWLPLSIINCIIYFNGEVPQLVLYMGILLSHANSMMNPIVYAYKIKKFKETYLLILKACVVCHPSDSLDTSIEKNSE
Put plainly: Displacement of [125I]AB-MECA from human adenosine A3 receptor expressed in CHO cells. The procedure, abridged: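 Five displacer concentrations, each in triplicate. IC50 by nonlinear regression, converted to Ki with Cheng-Prusoff. Means ± SEM of four separate assays.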

In another experiment the target is T4, Adenosine receptor A1 (Homo sapiens, UniProt P30542).
T4 sequence (P30542 whole entry): T1 sequence (whole entry)
The experiment is described as follows: Displacement of [3H]DPCPX from human adenosine A1 receptor expressed in CHO cells. The procedure, abridged:
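Five concentrations in triplicate. IC50 by nonlinear regression, converted to Ki with Cheng-Prusoff. Means ± SEM of four assays.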

Experiment [3] deals with T2, Adenosine receptor A2a. Put plainly: Displacement of [3H]NECA from human adenosine A2A receptor expressed in CHO cells.
The target in experiment [4] is T5, Adenosine receptor A3 (Homo sapiens) (UniProt P0DMS8).
T5 sequence (whole entry): T3 sequence (P0DMS8 whole entry)
Put plainly: Displacement of [125I]AB-MECA from human adenosine A3 receptor expressed in CHO cells at 1 uM.

T2 sequence (P29274 whole entry): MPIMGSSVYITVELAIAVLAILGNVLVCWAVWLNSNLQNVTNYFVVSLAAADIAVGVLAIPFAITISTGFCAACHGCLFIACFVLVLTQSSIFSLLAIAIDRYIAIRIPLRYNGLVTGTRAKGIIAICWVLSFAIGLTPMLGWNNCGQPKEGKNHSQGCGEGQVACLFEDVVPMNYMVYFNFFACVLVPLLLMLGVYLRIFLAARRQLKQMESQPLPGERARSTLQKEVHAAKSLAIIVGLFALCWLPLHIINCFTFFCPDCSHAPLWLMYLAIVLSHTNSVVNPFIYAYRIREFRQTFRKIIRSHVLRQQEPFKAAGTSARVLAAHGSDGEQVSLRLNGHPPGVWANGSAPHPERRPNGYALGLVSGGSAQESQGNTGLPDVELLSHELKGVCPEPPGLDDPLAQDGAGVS

Regarding `O=C(c1ccccc1)N(C(=O)c1ccccc1)c1nc2ccccc2c2cn(-c3ccccc3)nc12`, the Activity (in experiment [1]; on Adenosine receptor A2a [2]) was 0% each time. In addition, at Adenosine receptor A3, the Ki is 6.1 nM.
The compound `O=c1[nH]c2ccccc2c2cn(-c3ccccc3)nc12` had an Activity at Adenosine receptor A2a [2] of 43%. Moreover, the Ki at Adenosine receptor A1 is 203 nM.
As to `O=C(NCc1ccccc1)Nc1nc2ccccc2c2cn(-c3ccccc3)nc12`, the Activity in experiment [1] worked out at 0%; on Adenosine receptor A2a [2], 3%.
As to `Cc1cccc(-n2cc3c(n2)c(NC(=O)NCc2ccccc2)nc2ccccc23)c1`, the Activity on Adenosine receptor A2a [2] is 20%. The Ki on Adenosine receptor A1 stood at 6800 nM; at Adenosine receptor A3, 3.35 nM.
Take `Cc1ccc(-n2cc3c(n2)c(NC(=O)C(c2ccccc2)c2ccccc2)nc2ccccc23)cc1`: the Activity in experiment [1] stood at 32%; on Adenosine receptor A2a [2] it was 3%. Besides, the Ki on Adenosine receptor A3 was found to be 11.5 nM.
For the compound `Cc1ccc(-n2cc3c(n2)c(N)nc2ccccc23)cc1`, the Ki on Adenosine receptor A1 was 45 nM; on Adenosine receptor A2a [3], 329 nM.
As for `Cc1ccc(-n2cc3c(n2)c(NC(=O)Cc2ccccc2)nc2ccccc23)cc1`, the Activity in experiment [1] is 55%; on Adenosine receptor A2a [2], 21%. Also, the Ki at Adenosine receptor A3 amounted to 5.6 nM.
Take `COc1ccc(-n2cc3c(n2)c(=O)[nH]c2ccccc23)cc1`: the Activity on Adenosine receptor A2a [2] was determined as 25%. This compound also yielded a Ki on Adenosine receptor A1 of 176 nM.
At Adenosine receptor A2a [2], `COc1ccc(-n2cc3c(n2)c(NC(=O)Cc2ccccc2)nc2ccccc23)cc1` yielded an Activity of 51%. Also, the Ki on Adenosine receptor A1 amounted to 201 nM; at Adenosine receptor A3, 4.5 nM.
As to `Cc1ccc(-n2cc3c(n2)c(NC(=O)NCc2ccccc2)nc2ccccc23)cc1`, the Activity in experiment [1] was found to be 5%; at Adenosine receptor A2a [2], 39%. This compound displayed a Ki at Adenosine receptor A3 of 257 nM.
Take `CC(=O)Nc1nc2ccccc2c2cn(-c3ccc(C)cc3)nc12`: the results for the Ki on Adenosine receptor A1, at Adenosine receptor A2a [3] and at Adenosine receptor A3 were 455 nM, 1500 nM and 123 nM, respectively.
On Adenosine receptor A2a [2], `Cc1cccc(-n2cc3c(n2)c(=O)[nH]c2ccccc23)c1` registered an Activity of 46%. Affinity on Adenosine receptor A1 was put at a Ki of 12 nM.
As for `Cc1ccc(-n2cc3c(n2)c(NC(=O)c2ccccc2)nc2ccccc23)cc1`, the Activity at Adenosine receptor A2a [2] came to 26%. For the same compound, the Ki at Adenosine receptor A1 amounted to 629 nM; on Adenosine receptor A3, 4.4 nM.
For `COc1ccc(-n2cc3c(n2)c(NC(C)=O)nc2ccccc23)cc1`, in that order: 0%, 2880 nM and 102 nM.
Regarding `O=c1[nH]c2ccccc2c2cn(-c3ccc([N+](=O)[O-])cc3)nc12`, the Activity at Adenosine receptor A2a [2] was 0%. Further, the Ki came out at 357 nM on Adenosine receptor A1 and 85.5 nM at Adenosine receptor A3.
Take `COc1cccc(-n2cc3c(n2)c(N)nc2ccccc23)c1`: the results for the Ki on Adenosine receptor A1, at Adenosine receptor A2a [3] and at Adenosine receptor A3 were 32 nM, 486 nM and 229 nM, respectively.
On to `COc1ccc(-n2cc3c(n2)c(N)nc2ccccc23)cc1`, for which affinity on Adenosine receptor A1 was put at a Ki of 40 nM.
With `Cc1cccc(-n2cc3c(n2)c(NC(=O)Cc2ccccc2)nc2ccccc23)c1`, the Activity at Adenosine receptor A2a [2] amounted to 24%. Further, the Ki is 60 nM at Adenosine receptor A1 and 3.9 nM on Adenosine receptor A3.
As for `COc1ccc(-n2cc3c(n2)c(NC(=O)C(c2ccccc2)c2ccccc2)nc2ccccc23)cc1`, the figures for the Activity (in experiment [1]; at Adenosine receptor A2a [2]) were 47% and 0%, respectively. Moreover, the affinity at Adenosine receptor A3 corresponds to a Ki of 9 nM.
With `COc1cccc(-n2cc3c(n2)c(=O)[nH]c2ccccc23)c1`, the Activity on Adenosine receptor A2a [2] stood at 52%. The results for the Ki on Adenosine receptor A1 and at Adenosine receptor A3 were 14 nM and 7.3 nM, respectively.
Consider `O=C(Nc1nc2ccccc2c2cn(-c3ccccc3)nc12)c1ccccc1`, for which the Activity turned out to be 0% in experiment [1] and 9% at Adenosine receptor A2a [2].
For the compound `Cc1cccc(-n2cc3c(n2)c(N(C(=O)c2ccccc2)C(=O)c2ccccc2)nc2ccccc23)c1`, the Activity came out at 42% in experiment [1] and 20% at Adenosine receptor A2a [2]. The compound further displayed a Ki on Adenosine receptor A3 of 23.2 nM.
The compound `COc1ccc(-n2cc3c(n2)c(NC(=O)c2ccccc2)nc2ccccc23)cc1` showed an Activity at Adenosine receptor A2a [2] of 39%. Moreover, the Ki on Adenosine receptor A1 turned out to be 250 nM; at Adenosine receptor A3 it was 3.4 nM.
For the compound `Cc1ccc(-n2cc3c(n2)c(=O)[nH]c2ccccc23)cc1`, on Adenosine receptor A2a [2], the Activity was determined as 44%. Moreover, affinity at Adenosine receptor A1 was put at a Ki of 29 nM.
Regarding `Cc1cccc(-n2cc3c(n2)c(NC(=O)c2ccccc2)nc2ccccc23)c1`, the Ki at Adenosine receptor A1 was determined as 57 nM; on Adenosine receptor A2a [3] it was 2860 nM; at Adenosine receptor A3, 4.3 nM.
As to `COc1ccc(-n2cc3c(n2)c(NC(=O)NCc2ccccc2)nc2ccccc23)cc1`, the Activity in experiment [1] turned out to be 43%; on Adenosine receptor A2a [2] it was 0%; in experiment [4], 40%.
`Cc1cccc(-n2cc3c(n2)c(NC(=O)C(c2ccccc2)c2ccccc2)nc2ccccc23)c1` came in with an Activity at Adenosine receptor A2a [2] of 4%. The Ki at Adenosine receptor A1 amounted to 559 nM; on Adenosine receptor A3 it was 14 nM.
`CC(=O)Nc1nc2ccccc2c2cn(-c3ccccc3)nc12`: the Activity in experiment [1] turned out to be 0%; on Adenosine receptor A2a [2] it was 3%.
With `Cc1cccc(-n2cc3c(n2)c(N)nc2ccccc23)c1`, the Ki was 21 nM on Adenosine receptor A1 and 228 nM at Adenosine receptor A2a [3].
For `O=c1[nH]c2ccccc2c2cn(Cc3ccccc3)nc12`, the Activity in experiment [1] turned out to be 8%; on Adenosine receptor A2a [2] it was 32%. Moreover, on Adenosine receptor A3, the inhibition constant Ki was 74.5 nM.
Regarding `Nc1nc2ccccc2c2cn(-c3ccccc3)nc12`, on Adenosine receptor A1, the Ki is 659 nM.
Turning to `O=C(Cc1ccccc1)Nc1nc2ccccc2c2cn(-c3ccccc3)nc12`, the Activity in experiment [1] stood at 5%; at Adenosine receptor A2a [2], 15%.
Consider `Cc1ccc(-n2cc3c(n2)c(N(C(=O)c2ccccc2)C(=O)c2ccccc2)nc2ccccc23)cc1`, for which the Activity turned out to be 32% in experiment [1] and 0% on Adenosine receptor A2a [2]. Also, the affinity at Adenosine receptor A3, expressed as Ki, was 30 nM.
On to `CC(=O)Nc1nc2ccccc2c2cn(-c3cccc(C)c3)nc12`, for which, at Adenosine receptor A2a [2], the Activity was determined as 10%. Moreover, the values for the inhibition constant (Ki) on Adenosine receptor A1 and at Adenosine receptor A3 were 203 nM and 31 nM, respectively.

A word on the Ki: it is a measure of affinity in units of concentration, obtained from inhibition or displacement. Lower therefore signals higher affinity.
